The results in this text go back to ChEMBL document CHEMBL3861989, “Amending HIV Drugs: A Novel Small-Molecule Approach To Target Lupus Anti-DNA Antibodies” (J Med Chem, 2016).

Data set [1] is filed under the species Mus musculus. Nature of the data set: Binding affinity to mouse anti-dsDNA monoclonal antibody R4A assessed as inhibition of RA4 binding to DWEYS peptide at 5 to 50 uM preincubated for 1 hr followed by DWEYS peptide addition measured after 1 hr by ELISA. The method in brief:
(§1)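 Competitive ELISA: plates coated with DWEYS peptide overnight at 37 °C uncovered, blocked 3% BSA/PBS 1 h 37 °C. Compounds at varying concentrations preincubated with R4A (20 µg/mL) 1 h 37 °C, then added to washed wells 1 h 37 °C. Detection with alkaline phosphatase anti-mouse IgG (1:1000, 1 h RT), pNPP substrate 30–60 min, absorbance 405 nm.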
Background: ELISA stands for enzyme-linked immunosorbent assay.

For data set [2], the species on record is Mus musculus. Nature of the data set: (§2) Binding affinity to mouse anti-dsDNA monoclonal antibody R4A assessed as inhibition of RA4 binding to DWEYS peptide preincubated for 1 hr followed by DWEYS peptide addition measured after 1 hr by ELISA. The method in brief:
as §1

Data set [3] can be described thus: as §2. In short, it runs like this: as §1
Data set [4] is filed under the species Mus musculus. Nature of the data set: Neuroprotective activity in C57BL/6 mouse assessed as inhibition of R4A-induced hippocampal neuron apoptosis at 50 uM pretreated to mouse followed by R4A injection measured after 1 day by TUNEL assay. It counts as functional. The method in brief:
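Male C57BL/6 mice (30–34 g) anesthetized with 2.5% avertin ip. R4A (20 µg/mL) preincubated with vehicle or compound (50 µM) and injected stereotaxically (2 µL) into dorsal hippocampus CA1.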

Data set [5] deals with Mus musculus. Nature of the data set: Toxicity in CD-1 mouse assessed as behavioral changes administered daily for 1 week. The conditions noted are these: in vivo, 168 h. It counts as organism-based.
Data set [6] concerns Mus musculus. Nature of the data set: Toxicity in CD-1 mouse assessed as tissue abnormalities administered daily for 1 week. The class given is organism-based. The conditions noted are these: in vivo, 168 h.
The species entered for data set [7] is Mus musculus. Nature of the data set: Binding affinity to mouse anti-dsDNA monoclonal antibody R4A assessed as inhibition of RA4 binding to mouse kidney glomeruli antigens by measuring suppression of antibody deposition in kidney glomeruli at 50 uM preincubated for 1 hr followed by glomeruli addition by fluorescence microscopic analysis. The method in brief:
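Murine glomeruli isolated and adhered to glass slides. R4A (20 µg/mL) preincubated with compound (50 µM) 1 h at 37 °C, then applied to glomeruli 1 h at room temperature. Bound antibody detected with FITC-conjugated anti-mouse IgG, PBS washes, fluorescence imaging.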

In data set [8] the test system is Mus musculus. Nature of the data set: Reduction in interstitial inflammation score in kidney of NZB/NZW F1 mouse systemic lupus erythematosus model at 5 mg/kg/day, ip bid administered on day 1 at 22 weeks of age measured daily during compound dosing at 60 weeks by conglomerate blinded analysis. The class given is functional, organism-based. In short, it runs like this:
(§3)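 Female NZB/W F1 mice dosed ip twice daily (5 mg kg−1 day−1) from 22 weeks of age. Formalin-fixed, paraffin-embedded kidney sections stained with H&E and scored blind by one investigator, 0–3+ each for glomerular sclerosis, hypercellularity, crescents, interstitial nephritis and perivascular infiltrates. Combined scores assessed at 60 weeks.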

In data set [9] the test system is Mus musculus. Nature of the data set: Reduction in glomerular sclerosis score in kidney of NZB/NZW F1 mouse systemic lupus erythematosus model at 5 mg/kg/day, ip bid administered on day 1 at 22 weeks of age measured daily during compound dosing at 60 weeks by conglomerate blinded analysis. It counts as functional, organism-based. In short, it runs like this: as §3

Data set [10] relates to Mus musculus. Nature of the data set: Induction of delayed onset of systemic lupus erythematosus disease in NZB/W F1 mouse model at 5 mg/kg/day, ip bid administered on day 1 at 22 weeks of age measured daily during compound dosing up to 34 weeks of age. It counts as functional. The method in brief:
(§4)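 Female NZB/W F1 mice from 22 weeks of age, before severe proteinuria, grouped by matched mean proteinuria and body weight (n = 10/group). Vehicle or compound at 5 mg kg−1 day−1 given ip twice daily. Body weight weekly, proteinuria every 2 weeks. Removal on ≥20% weight loss, prostration, or ≥3+ proteinuria two consecutive weeks; study end at 46 weeks.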

Data set [11] has as its system Mus musculus. Nature of the data set: Reduction in crescents score in kidney of NZB/NZW F1 mouse systemic lupus erythematosus model at 5 mg/kg/day, ip bid administered on day 1 at 22 weeks of age measured daily during compound dosing at 60 weeks by conglomerate blinded analysis. It counts as functional, organism-based. In short, it runs like this: as §3
Data set [12] relates to Mus musculus. Nature of the data set: Increase in disease free survival in NZB/W F1 mouse systemic lupus erythematosus model at 5 mg/kg/day, ip bid administered on day 1 at 22 weeks of age measured daily during compound dosing up to 34 weeks of age. The class given is functional, organism-based. In short, it runs like this:
as §4

For data set [13], the system named is Mus musculus. Nature of the data set: Toxicity in NZB/W F1 mouse systemic lupus erythematosus model assessed as body weight loss at 5 mg/kg/day, ip bid administered on day 1 at 22 weeks of age measured daily during compound dosing up to 34 weeks of age. The class given is organism-based. The conditions noted are these: in vivo. The method in brief:
as §4

The test system of data set [14] is Mus musculus. Nature of the data set: Inhibition of glomerulonephropathy in kidney of NZB/NZW F1 mouse systemic lupus erythematosus model at 5 mg/kg/day, ip bid administered on day 1 at 22 weeks of age measured at 60 weeks by hematoxylin and eosin staining based assay. It counts as functional, organism-based. In short, it runs like this:
as §3

Data set [15] deals with Mus musculus. Nature of the data set: anti-DWEYS peptide reactivity in serum of NZB/NZW F1 mouse systemic lupus erythematosus model at 5 mg/kg/day, ip bid administered on day 1 to 71.
Data set [16] relates to Mus musculus. Nature of the data set: Toxicity in NZB/W F1 mouse systemic lupus erythematosus model assessed as prostration at 5 mg/kg/day, ip bid administered on day 1 at 22 weeks of age measured daily during compound dosing up to 34 weeks of age. The class given is organism-based. As to conditions: in vivo. The method in brief: as §4
Data set [17] concerns Mus musculus. Nature of the data set: Inhibition of IgG level in glomeruli of NZB/NZW F1 mouse systemic lupus erythematosus model at 5 mg/kg/day, ip bid administered on day 1 at 22 weeks of age. It counts as functional, organism-based. The method in brief:
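Female NZB/W F1 mice dosed ip twice daily (5 mg kg−1 day−1) from 22 weeks of age. Formalin-fixed, paraffin-embedded terminal kidney sections from three representative mice per group stained for mouse IgG in glomeruli.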

The subject of data set [18] is Mus musculus. Nature of the data set: Inhibition of lymphocyte aggregation in kidney of NZB/NZW F1 mouse systemic lupus erythematosus model at 5 mg/kg/day, ip bid administered on day 1 at 22 weeks of age measured at 60 weeks by hematoxylin and eosin staining based assay. It counts as functional, organism-based. In short, it runs like this: as §3
The subject of data set [19] is Mus musculus. Nature of the data set: Toxicity in CD-1 mouse assessed as drug tolerance at 1 mg/kg, iv as infusion or 10 mg/kg via oral gavage measured up to 60 mins for iv dosing or up to 240 mins for oral gavage. The class given is organism-based. As to conditions: in vivo.
Data set [20] deals with Mus musculus. Nature of the data set: Inhibition of tubule dilation and casts in kidney of NZB/NZW F1 mouse systemic lupus erythematosus model at 5 mg/kg/day, ip bid administered on day 1 at 22 weeks of age measured at 60 weeks by hematoxylin and eosin staining based assay. The class given is functional, organism-based. The method in brief:
as §3

The test system of data set [21] is Mus musculus. Nature of the data set: Reduction in glomerular cellularity score in kidney of NZB/NZW F1 mouse systemic lupus erythematosus model at 5 mg/kg/day, ip bid administered on day 1 at 22 weeks of age measured daily during compound dosing at 60 weeks by conglomerate blinded analysis. The class given is functional, organism-based. The method in brief: as §3

Calls of active or inactive are those of the source. No cut-off for these calls is given here.

For the compound `Cc1cccc(C)c1OCC(=O)N[C@@H](Cc1ccccc1)[C@@H](O)C[C@H](Cc1ccccc1)NC(=O)[C@H](C(C)C)N1CCCNC1=O`, the inhibition entry in the data set filed under Mus musculus [1] is “Active”. Besides, in the data set filed under Mus musculus [2], the inhibition entry is “Dose-dependent effect”.

By IC50 is commonly meant the point on the concentration scale where inhibition reaches its midpoint. Consider `CC(C)(C)NC[C@@H]1CNCCN1C[C@@H](O)C[C@H](CN[C@H]1c2ccccc2C[C@H]1O)Cc1ccccc1`, for which the IC50 in [3] turned out to be 42.7 µM.

Turning to `Cc1c(O)cccc1CN[C@@H](CSc1ccccc1)[C@H](O)CN1C[C@H]2CCCC[C@H]2C[C@H]1CNC(C)(C)C`, the inhibition entry in the data set filed under Mus musculus [4] and in the data set filed under Mus musculus [7] was “Active” each time. For the same compound, the Activity entry in the data set on Mus musculus [5] and with Mus musculus [6] was “Non-Toxic” each time. Moreover, the inhibition entry in the data set filed under Mus musculus [2] was “Dose-dependent effect”. The IC50 in data set [3] was found to be 7.27 µM.

Turning to `CC(C)(C)NC[C@@H]1CC2CCCCC2CN1C[C@@H](O)[C@H](Cc1ccccc1)NC[C@H](CCN)NCC1Nc2ccccc2CC1O` (stereo partly drawn), the result in the data set on Mus musculus [8], in the data set on Mus musculus [9], in the data set with Mus musculus [11], in the data set on Mus musculus [12] and in the data set on Mus musculus [21] was Active. Further, the inhibition result in the data set filed under Mus musculus [4], with Mus musculus [14], with Mus musculus [15], with Mus musculus [17], in the data set with Mus musculus [18] and with Mus musculus [20] was “Active” throughout. Also, the inhibition result in the data set filed under Mus musculus [7] was “Active”. Moreover, the Time in the data set on Mus musculus [10] is listed as 26 - 36 weeks. The Activity entry in the data set on Mus musculus [5] was “Non-Toxic”; with Mus musculus [13], < 20%; in the data set on Mus musculus [16], “Non-Toxic”; in the data set on Mus musculus [19] it was “Non-Toxic”; in the data set with Mus musculus [6], “Non-Toxic”. For the same compound, the inhibition result in the data set listed under Mus musculus [2] is “Dose-dependent effect”. Besides, in data set [3], the IC50 was determined as 4.5 µM.

Turning to `CC(C)(C)NC(=O)[C@@H]1CN(Cc2cccnc2)CCN1C[C@@H](O)C[C@@H](Cc1ccccc1)C(=O)N[C@H]1c2ccccc2C[C@H]1O`, the inhibition entry in the data set listed under Mus musculus [1] is “Active”.

For `Cc1c(O)cccc1C(=O)N[C@@H](CSc1ccccc1)[C@H](O)CN1C[C@H]2CCCC[C@H]2C[C@H]1C(=O)NC(C)(C)C`, the inhibition entry in the data set filed under Mus musculus [1] and in the data set filed under Mus musculus [7] was “Active” each time. In the data set filed under Mus musculus [2], the inhibition entry is “Dose-dependent effect”.

Regarding `CNCCCN[C@H](CN[C@@H](Cc1ccccc1)C[C@H](O)[C@H](Cc1ccccc1)NCCOc1c(C)cccc1C)C(C)C`, the Activity result with Mus musculus [5] and in the data set with Mus musculus [6] was “Non-Toxic” throughout. The inhibition entry in the data set listed under Mus musculus [2] is “Dose-dependent effect”. For the same compound, the half-inhibitory concentration (IC50) in data set [3] came out at 2.08 µM. Besides, the inhibition result in the data set listed under Mus musculus [7] is “Active”.
